The values below come from ChEMBL document CHEMBL1138252, “Synthesis, in vitro inhibitory activity towards COX-2 and haemolytic activity of derivatives of esculentoside A” (Bioorg Med Chem Lett, 2007).

Data set [1] in a line: Toxicity against new Zealand rabbit blood assessed as hemolysis after 60 mins. Type of data set: tissue-based, Oryctolagus cuniculus. The following applies: read-out: HD50. The essentials:
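Erythrocytes washed three times in PBS (pH 7.4) and diluted to a 10% suspension. Compounds were dissolved in DMSO, then diluted with PBS to 2.5–250 µg/mL. Suspension was added, and samples were stirred and incubated 60 min at 37 °C with periodic stirring. After centrifugation at 3000 rpm for 5 min, supernatant A540 was read. Haemolysis % was calculated relative to distilled water (100%).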

Data set [2] has as its target T1, Prostaglandin G/H synthase 2 (Homo sapiens) (UniProt P35354).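 Also: recombinant human COX2 made in Sf9 insect cells, read-out is reactive oxygen species formed on arachidonic acid stimulation, measured after 30 min.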
T1 sequence (whole entry): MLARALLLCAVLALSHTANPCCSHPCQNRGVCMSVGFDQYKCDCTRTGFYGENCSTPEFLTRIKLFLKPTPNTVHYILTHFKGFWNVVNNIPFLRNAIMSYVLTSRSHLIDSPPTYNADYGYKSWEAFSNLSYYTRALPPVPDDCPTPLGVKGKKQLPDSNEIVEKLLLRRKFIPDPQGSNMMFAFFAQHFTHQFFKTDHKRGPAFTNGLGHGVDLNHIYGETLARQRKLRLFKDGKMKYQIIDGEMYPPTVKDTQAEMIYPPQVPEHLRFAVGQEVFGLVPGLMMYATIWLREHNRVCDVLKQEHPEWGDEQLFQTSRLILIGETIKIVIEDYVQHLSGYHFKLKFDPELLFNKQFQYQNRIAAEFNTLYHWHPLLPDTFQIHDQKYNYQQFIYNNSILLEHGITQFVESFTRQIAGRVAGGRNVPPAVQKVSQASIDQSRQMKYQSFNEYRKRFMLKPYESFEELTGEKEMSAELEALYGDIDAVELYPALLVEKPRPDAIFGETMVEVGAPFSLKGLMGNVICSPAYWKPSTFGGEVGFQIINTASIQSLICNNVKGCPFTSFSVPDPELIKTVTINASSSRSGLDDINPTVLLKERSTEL
The note with it: Spodoptera frugiperda; Sf9; at 10 µM.

Molecules are shown by their SMILES.

Take `COC(=O)[C@@H](CCSC)NC(=O)[C@]12CC[C@](C)(C(=O)OC)C[C@H]1C1=CC[C@@H]3[C@@]4(C)C[C@H](O)[C@H](O[C@@H]5OC[C@@H](O[C@@H]6O[C@H](CO)[C@@H](O)[C@H](O)[C@H]6O)[C@H](O)[C@H]5O)[C@@](C)(CO)[C@@H]4CC[C@@]3(C)[C@]1(C)CC2`: the HC50 at 1 h in data set [1] amounted to 203 µM.
For the compound `CCCCNC(=O)[C@]12CC[C@](C)(C(=O)OC)C[C@H]1C1=CC[C@@H]3[C@@]4(C)C[C@H](O)[C@H](O[C@@H]5OC[C@@H](O[C@@H]6O[C@H](CO)[C@@H](O)[C@H](O)[C@H]6O)[C@H](O)[C@H]5O)[C@@](C)(CO)[C@@H]4CC[C@@]3(C)[C@]1(C)CC2`, in data set [1], the HC50 at 1 h was 15.8 µM.
Usually inhibition stands for the drop in the measured response relative to a control, in per cent. On to `COC(=O)[C@@]1(C)CC[C@]2(C(=O)N(C(=O)NC3CCCCC3)C3CCCCC3)CC[C@]3(C)C(=CC[C@@H]4[C@@]5(C)C[C@H](O)[C@H](O[C@@H]6OC[C@@H](O[C@@H]7O[C@H](CO)[C@@H](O)[C@H](O)[C@H]7O)[C@H](O)[C@H]6O)[C@@](C)(CO)[C@@H]5CC[C@]43C)[C@@H]2C1`, for which the inhibition in data set [2] stood at 75%. Besides, in data set [1], the HC50 at 1 h is less than 2.4 µM.
For the compound `CCCNC(=O)[C@]12CC[C@](C)(C(=O)OC)C[C@H]1C1=CC[C@@H]3[C@@]4(C)C[C@H](O)[C@H](O[C@@H]5OC[C@@H](O[C@@H]6O[C@H](CO)[C@@H](O)[C@H](O)[C@H]6O)[C@H](O)[C@H]5O)[C@@](C)(CO)[C@@H]4CC[C@@]3(C)[C@]1(C)CC2`, the HC50 at 1 h in data set [1] was determined as 191 µM.
Consider `COC(=O)[C@@]1(C)CC[C@]2(C(=O)O)CC[C@]3(C)C(=CC[C@@H]4[C@@]5(C)C[C@H](O)[C@H](O[C@@H]6OC[C@@H](O[C@@H]7O[C@H](CO)[C@@H](O)[C@H](O)[C@H]7O)[C@H](O)[C@H]6O)[C@@](C)(CO)[C@@H]5CC[C@]43C)[C@@H]2C1`, for which the inhibition in data set [2] is 21.7%. In addition, in data set [1], the HC50 at 1 h stood at 186 µM.
As to `COC(=O)[C@@]1(C)CC[C@]2(C(=O)NCc3ccc(OC)cc3)CC[C@]3(C)C(=CC[C@@H]4[C@@]5(C)C[C@H](O)[C@H](O[C@@H]6OC[C@@H](O[C@@H]7O[C@H](CO)[C@@H](O)[C@H](O)[C@H]7O)[C@H](O)[C@H]6O)[C@@](C)(CO)[C@@H]5CC[C@]43C)[C@@H]2C1`, the inhibition in data set [2] was 56.8%. Moreover, in data set [1], the HC50 at 1 h came out at 12.7 µM.
Consider `COC(=O)[C@@H](Cc1ccccc1)NC(=O)[C@]12CC[C@](C)(C(=O)OC)C[C@H]1C1=CC[C@@H]3[C@@]4(C)C[C@H](O)[C@H](O[C@@H]5OC[C@@H](O[C@@H]6O[C@H](CO)[C@@H](O)[C@H](O)[C@H]6O)[C@H](O)[C@H]5O)[C@@](C)(CO)[C@@H]4CC[C@@]3(C)[C@]1(C)CC2`, for which the HC50 at 1 h in data set [1] turned out to be 204 µM.
In the case of `COC(=O)[C@@H](Cc1c[nH]c2ccccc12)NC(=O)[C@]12CC[C@](C)(C(=O)OC)C[C@H]1C1=CC[C@@H]3[C@@]4(C)C[C@H](O)[C@H](O[C@@H]5OC[C@@H](O[C@@H]6O[C@H](CO)[C@@H](O)[C@H](O)[C@H]6O)[C@H](O)[C@H]5O)[C@@](C)(CO)[C@@H]4CC[C@@]3(C)[C@]1(C)CC2`, in data set [2], the inhibition came to 47.7%. In addition, the HC50 at 1 h in data set [1] was more than 243 µM.
`COC(=O)[C@@]1(C)CC[C@]2(C(=O)On3nnc4ccccc43)CC[C@]3(C)C(=CC[C@@H]4[C@@]5(C)C[C@H](O)[C@H](O[C@@H]6OC[C@@H](O[C@@H]7O[C@H](CO)[C@@H](O)[C@H](O)[C@H]7O)[C@H](O)[C@H]6O)[C@@](C)(CO)[C@@H]5CC[C@]43C)[C@@H]2C1`: the HC50 at 1 h in data set [1] was 55.2 µM.
Take `COC(=O)[C@@]1(C)CC[C@]2(C(=O)NCCCc3ccccc3)CC[C@]3(C)C(=CC[C@@H]4[C@@]5(C)C[C@H](O)[C@H](O[C@@H]6OC[C@@H](O[C@@H]7O[C@H](CO)[C@@H](O)[C@H](O)[C@H]7O)[C@H](O)[C@H]6O)[C@@](C)(CO)[C@@H]5CC[C@]43C)[C@@H]2C1`: the HC50 at 1 h in data set [1] was less than 2.6 µM.
For the compound `CNC(=O)[C@]12CC[C@](C)(C(=O)OC)C[C@H]1C1=CC[C@@H]3[C@@]4(C)C[C@H](O)[C@H](O[C@@H]5OC[C@@H](O[C@@H]6O[C@H](CO)[C@@H](O)[C@H](O)[C@H]6O)[C@H](O)[C@H]5O)[C@@](C)(CO)[C@@H]4CC[C@@]3(C)[C@]1(C)CC2`, the HC50 at 1 h in data set [1] is 276 µM.
Consider `COC(=O)[C@@]1(C)CC[C@]2(C(=O)NCc3ccc(OC)c(OC)c3)CC[C@]3(C)C(=CC[C@@H]4[C@@]5(C)C[C@H](O)[C@H](O[C@@H]6OC[C@@H](O[C@@H]7O[C@H](CO)[C@@H](O)[C@H](O)[C@H]7O)[C@H](O)[C@H]6O)[C@@](C)(CO)[C@@H]5CC[C@]43C)[C@@H]2C1`, for which the inhibition in data set [2] was 19.4%. The HC50 at 1 h in data set [1] came out at 215 µM.
`COC(=O)[C@@]1(C)CC[C@]2(C(=O)NCc3ccccc3)CC[C@]3(C)C(=CC[C@@H]4[C@@]5(C)C[C@H](O)[C@H](O[C@@H]6OC[C@@H](O[C@@H]7O[C@H](CO)[C@@H](O)[C@H](O)[C@H]7O)[C@H](O)[C@H]6O)[C@@](C)(CO)[C@@H]5CC[C@]43C)[C@@H]2C1`: the inhibition in data set [2] is 26.9%. In addition, the HC50 at 1 h in data set [1] is 136 µM.
With `COC(=O)[C@@]1(C)CC[C@]2(C(=O)NCCO)CC[C@]3(C)C(=CC[C@@H]4[C@@]5(C)C[C@H](O)[C@H](O[C@@H]6OC[C@@H](O[C@@H]7O[C@H](CO)[C@@H](O)[C@H](O)[C@H]7O)[C@H](O)[C@H]6O)[C@@](C)(CO)[C@@H]5CC[C@]43C)[C@@H]2C1`, the HC50 at 1 h in data set [1] is more than 287 µM.
As for `COC(=O)[C@H](NC(=O)[C@]12CC[C@](C)(C(=O)OC)C[C@H]1C1=CC[C@@H]3[C@@]4(C)C[C@H](O)[C@H](O[C@@H]5OC[C@@H](O[C@@H]6O[C@H](CO)[C@@H](O)[C@H](O)[C@H]6O)[C@H](O)[C@H]5O)[C@@](C)(CO)[C@@H]4CC[C@@]3(C)[C@]1(C)CC2)C(C)C`, the HC50 at 1 h in data set [1] was more than 266 µM.
On to `COC(=O)[C@@]1(C)CC[C@]2(C(=O)NCc3ccccc3Cl)CC[C@]3(C)C(=CC[C@@H]4[C@@]5(C)C[C@H](O)[C@H](O[C@@H]6OC[C@@H](O[C@@H]7O[C@H](CO)[C@@H](O)[C@H](O)[C@H]7O)[C@H](O)[C@H]6O)[C@@](C)(CO)[C@@H]5CC[C@]43C)[C@@H]2C1`, for which, in data set [2], the inhibition was determined as 82.9%. For the same compound, in data set [1], the HC50 at 1 h was 42.8 µM.
With `COC(=O)[C@@]1(C)CC[C@]2(C(=O)NCc3ccc(F)cc3)CC[C@]3(C)C(=CC[C@@H]4[C@@]5(C)C[C@H](O)[C@H](O[C@@H]6OC[C@@H](O[C@@H]7O[C@H](CO)[C@@H](O)[C@H](O)[C@H]7O)[C@H](O)[C@H]6O)[C@@](C)(CO)[C@@H]5CC[C@]43C)[C@@H]2C1`, in data set [2], the inhibition was found to be 58.1%. Also, the HC50 at 1 h in data set [1] is 94.5 µM.
In the case of `COC(=O)[C@@]1(C)CC[C@]2(C(=O)NCCc3ccccc3)CC[C@]3(C)C(=CC[C@@H]4[C@@]5(C)C[C@H](O)[C@H](O[C@@H]6OC[C@@H](O[C@@H]7O[C@H](CO)[C@@H](O)[C@H](O)[C@H]7O)[C@H](O)[C@H]6O)[C@@](C)(CO)[C@@H]5CC[C@]43C)[C@@H]2C1`, in data set [2], the inhibition stood at 94.7%. The HC50 at 1 h in data set [1] came to 21.3 µM.
In the case of `COC(=O)[C@@]1(C)CC[C@]2(C(=O)N3CCNCC3)CC[C@]3(C)C(=CC[C@@H]4[C@@]5(C)C[C@H](O)[C@H](O[C@@H]6OC[C@@H](O[C@@H]7O[C@H](CO)[C@@H](O)[C@H](O)[C@H]7O)[C@H](O)[C@H]6O)[C@@](C)(CO)[C@@H]5CC[C@]43C)[C@@H]2C1`, the inhibition in data set [2] is 4.6%.
Consider `COC(=O)[C@@]1(C)CC[C@]2(C(=O)NCc3ccc(Cl)cc3)CC[C@]3(C)C(=CC[C@@H]4[C@@]5(C)C[C@H](O)[C@H](O[C@@H]6OC[C@@H](O[C@@H]7O[C@H](CO)[C@@H](O)[C@H](O)[C@H]7O)[C@H](O)[C@H]6O)[C@@](C)(CO)[C@@H]5CC[C@]43C)[C@@H]2C1`, for which, in data set [2], the inhibition was 126%. Further, in data set [1], the HC50 at 1 h was less than 2.6 µM.
As to `COC(=O)[C@@H](C)NC(=O)[C@]12CC[C@](C)(C(=O)OC)C[C@H]1C1=CC[C@@H]3[C@@]4(C)C[C@H](O)[C@H](O[C@@H]5OC[C@@H](O[C@@H]6O[C@H](CO)[C@@H](O)[C@H](O)[C@H]6O)[C@H](O)[C@H]5O)[C@@](C)(CO)[C@@H]4CC[C@@]3(C)[C@]1(C)CC2`, the HC50 at 1 h in data set [1] is more than 274 µM.
